The nature of assay [1]: Agonist activity at human nAChR alpha6/alpha3beta2beta3 V273S mutant expressed in HEK293T cells by FLIPR. In kind it is functional, cell-based. The following applies: HEK-293T.
For assay [2], the target named is T1, Neuronal acetylcholine receptor; alpha4/beta2 (Homo sapiens, UniProt P17787+P43681). As to the kind of experiment: Agonist activity at human alpha4beta2 nAChR expressed in human SH-EP1 cells by whole cell voltage clamp based electrophysiology method. In kind it is functional. Summed up: (§1)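 Whole-cell voltage clamp at -60 mV, room temperature (22 ± 1 °C), one cell per agonist load, Dynaflow fast application. Agonist applied 1 s for α4β2 and 0.5 s for α7, with 30 s washout. Tris-based pipette solution, pH 7.3. Concentration-response data fitted to the Hill equation, with α4β2 fitted as the sum of two Hill equations. Max % relative to 1 mM ACh.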

Assay [3] concerns the target T2, Neuronal acetylcholine receptor; alpha3/beta4 (Homo sapiens, UniProt P30926+P32297). Put plainly: Displacement of [3H]epibatidine from human alpha3beta4 nAChR expressed in human SH-SY5Y cells. The class given is cell-based. Summed up:
(§2)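 Binding to membranes from the cell lines: homogenised in PBS pH 7.4, spun at 40000g for 20 min at 4 °C, then incubated 2 h on ice in PBS with competitor (0.001 nM to 100 μM) and radioligand. Filters washed in ice-cold PBS and counted by scintillation. IC50 from nonlinear regression; Ki by Cheng-Prusoff. Minimum of three assays, ± SEM.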
(In general: In a radioligand displacement assay an active substance lowers the binding of a labelled ligand.)

The target of assay [4] is Nicotinic acetylcholine receptor alpha6/alpha3/beta2/beta3 (Rattus norvegicus) (UniProt P04757+P12390+P12391+P43143). As to the kind of experiment: Agonist activity at alpha6/alpha3beta2beta3 nAChR in Sprague-Dawley rat striatal synaptosomes assessed as induction of dopamine release relative to 10 uM nicotine. Conditions: Brain. In kind it is functional, subcellular.
Assay [5] has as its target Neuronal acetylcholine receptor subunit alpha-7 (Homo sapiens, UniProt P36544). Put plainly: Displacement of [3H]epibatidine from human alpha7 nAChR expressed in human HEK/RIC3 cells. The class given is cell-based. Summed up: as §2
In assay [6] the target is Nicotinic acetylcholine receptor alpha6/alpha3/beta2/beta3 (Rattus norvegicus, UniProt P04757+P12390+P12391+P43143). As to the kind of experiment: Agonist activity at alpha6/alpha3beta2beta3 nAChR in Sprague-Dawley rat striatal synaptosomes assessed as induction of dopamine release. In kind it is functional, subcellular, Brain.
Assay [7] is described as follows: Agonist activity at rat alpha7 nAChR T6'S59 mutant expressed in rat GH4C1 cells by whole cell voltage clamp based electrophysiology method. In kind it is functional. Conditions: GH4-C1. Summed up: as §1
Assay [8] can be described thus: Agonist activity at rat alpha7 nAChR T6'S59 mutant expressed in rat GH4C1 cells by whole cell voltage clamp based electrophysiology method relative to 1 mM acetylcholine. The class given is functional, GH4-C1. Summed up:
as §1

The target of assay [9] is T1, Neuronal acetylcholine receptor; alpha4/beta2. As to the kind of experiment: Displacement of [3H]nicotine from human alpha4beta2 nAChR expressed in human SH-EP1 cells. The class given is cell-based. Summed up: as §2
The target in assay [10] is T2, Neuronal acetylcholine receptor; alpha3/beta4. As to the kind of experiment: Agonist activity at human alpha3beta4 nAChR expressed in human SH-SY5Y cells assessed as increase in calcium flux by FLIPR. The class given is functional, cell-based. In general terms: Calcium assays in cells follow changes in intracellular calcium, usually with a dye or a luminescent sensor.

The target of assay [11] is Neuronal acetylcholine receptor; alpha3/alpha6/beta2/beta3 (Homo sapiens, UniProt P17787+P32297+Q05901+Q15825). As to the kind of experiment: Displacement of [3H]epibatidine from human alpha6/alpha3beta2beta3 nAChR expressed in HEK293T cells.
For assay [12], the target named is T1, Neuronal acetylcholine receptor; alpha4/beta2. Put plainly: Agonist activity at human alpha4beta2 nAChR high sensitivity form expressed in human SH-EP1 cells assessed as increase in calcium flux by FLIPR. In kind it is functional, cell-based.
Assay [13] shares this target. As to the kind of experiment: Agonist activity at human alpha4beta2 nAChR high sensitivity form expressed in human SH-EP1 cells assessed as increase in calcium flux by FLIPR relative to 10 uM nicotine. The class given is functional, cell-based.
A short description of assay [14]: Agonist activity at human nAChR alpha6/alpha3beta2beta3 V273S mutant expressed in HEK293T cells by FLIPR relative to 10 uM nicotine. The class given is functional, HEK-293T.
Assay [15] addresses T1, Neuronal acetylcholine receptor; alpha4/beta2. Put plainly: Agonist activity at human alpha4beta2 nAChR low sensitivity form expressed in human SH-EP1 cells assessed as increase in calcium flux by FLIPR relative to 10 uM nicotine. In kind it is functional, cell-based.
Assay [16] shares this target. Put plainly: Agonist activity at human alpha4beta2 nAChR low sensitivity form expressed in human SH-EP1 cells assessed as increase in calcium flux by FLIPR. The class given is functional, cell-based.
Assay [17] shares this target. Put plainly: Agonist activity at human alpha4beta2 nAChR expressed in human SH-EP1 cells by whole cell voltage clamp based electrophysiology method relative to 1 mM acetylcholine. In kind it is functional. Summed up:
as §1

Assay [18] deals with T2, Neuronal acetylcholine receptor; alpha3/beta4. Put plainly: Agonist activity at human alpha3beta4 nAChR expressed in human SH-SY5Y cells assessed as increase in calcium flux by FLIPR relative to 10 uM nicotine. In kind it is functional, cell-based.
For assay [19], the species on record is Homo sapiens. As to the kind of experiment: Selectivity index, ratio of Ki for human alpha3beta4 nAChR to Ki for human alpha4beta2 nAChR.
The species entered for assay [20] is Homo sapiens. As to the kind of experiment: Ratio of EC50 for human nAChR alpha6/alpha3beta2beta3 V273S mutant to Ki for human alpha6/alpha3beta2beta3 nAChR.

This is an account of results in ChEMBL document CHEMBL2176949 (J Med Chem, 2012).

T2 sequence (P30926 whole entry): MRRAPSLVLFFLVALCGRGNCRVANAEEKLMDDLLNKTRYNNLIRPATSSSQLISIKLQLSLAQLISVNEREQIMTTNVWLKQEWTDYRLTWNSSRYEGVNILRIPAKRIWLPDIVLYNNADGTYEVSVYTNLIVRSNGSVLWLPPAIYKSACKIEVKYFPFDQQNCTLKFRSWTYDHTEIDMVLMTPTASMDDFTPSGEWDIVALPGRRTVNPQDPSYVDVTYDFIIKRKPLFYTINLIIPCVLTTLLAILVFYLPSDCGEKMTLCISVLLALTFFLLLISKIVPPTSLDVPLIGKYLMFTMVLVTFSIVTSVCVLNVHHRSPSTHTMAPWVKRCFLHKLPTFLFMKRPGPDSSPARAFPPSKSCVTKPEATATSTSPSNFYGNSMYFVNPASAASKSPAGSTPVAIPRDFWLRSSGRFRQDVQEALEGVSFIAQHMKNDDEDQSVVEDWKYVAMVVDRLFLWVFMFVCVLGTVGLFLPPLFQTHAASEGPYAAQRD
T2 sequence (P32297 whole entry): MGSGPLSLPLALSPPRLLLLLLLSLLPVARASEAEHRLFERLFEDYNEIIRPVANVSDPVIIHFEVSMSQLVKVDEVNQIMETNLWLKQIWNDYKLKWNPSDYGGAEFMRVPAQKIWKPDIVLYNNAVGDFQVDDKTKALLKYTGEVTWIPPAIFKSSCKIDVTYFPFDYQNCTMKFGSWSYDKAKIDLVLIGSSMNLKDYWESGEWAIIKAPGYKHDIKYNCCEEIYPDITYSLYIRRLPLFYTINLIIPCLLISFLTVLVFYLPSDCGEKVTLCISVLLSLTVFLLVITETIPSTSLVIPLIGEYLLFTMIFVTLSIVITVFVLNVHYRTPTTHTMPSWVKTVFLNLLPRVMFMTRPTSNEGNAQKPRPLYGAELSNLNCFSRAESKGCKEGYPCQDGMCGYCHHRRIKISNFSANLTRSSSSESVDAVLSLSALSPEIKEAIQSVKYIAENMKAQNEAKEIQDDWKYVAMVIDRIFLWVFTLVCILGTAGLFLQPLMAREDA
T1 sequence (P17787 whole entry): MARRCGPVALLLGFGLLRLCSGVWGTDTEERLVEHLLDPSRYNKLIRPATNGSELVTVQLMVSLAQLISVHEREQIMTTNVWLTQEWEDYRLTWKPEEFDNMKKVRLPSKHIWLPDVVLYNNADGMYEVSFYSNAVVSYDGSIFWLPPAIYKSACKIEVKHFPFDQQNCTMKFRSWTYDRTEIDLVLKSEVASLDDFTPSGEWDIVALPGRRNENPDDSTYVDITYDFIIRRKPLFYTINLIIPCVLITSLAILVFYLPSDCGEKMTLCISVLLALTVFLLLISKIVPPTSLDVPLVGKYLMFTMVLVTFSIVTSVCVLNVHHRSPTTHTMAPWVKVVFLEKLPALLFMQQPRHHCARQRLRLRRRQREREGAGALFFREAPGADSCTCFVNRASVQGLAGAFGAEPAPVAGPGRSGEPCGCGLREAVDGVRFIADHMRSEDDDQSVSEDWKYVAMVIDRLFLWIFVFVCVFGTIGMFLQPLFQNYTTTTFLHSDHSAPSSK
T1 sequence (P43681 whole entry): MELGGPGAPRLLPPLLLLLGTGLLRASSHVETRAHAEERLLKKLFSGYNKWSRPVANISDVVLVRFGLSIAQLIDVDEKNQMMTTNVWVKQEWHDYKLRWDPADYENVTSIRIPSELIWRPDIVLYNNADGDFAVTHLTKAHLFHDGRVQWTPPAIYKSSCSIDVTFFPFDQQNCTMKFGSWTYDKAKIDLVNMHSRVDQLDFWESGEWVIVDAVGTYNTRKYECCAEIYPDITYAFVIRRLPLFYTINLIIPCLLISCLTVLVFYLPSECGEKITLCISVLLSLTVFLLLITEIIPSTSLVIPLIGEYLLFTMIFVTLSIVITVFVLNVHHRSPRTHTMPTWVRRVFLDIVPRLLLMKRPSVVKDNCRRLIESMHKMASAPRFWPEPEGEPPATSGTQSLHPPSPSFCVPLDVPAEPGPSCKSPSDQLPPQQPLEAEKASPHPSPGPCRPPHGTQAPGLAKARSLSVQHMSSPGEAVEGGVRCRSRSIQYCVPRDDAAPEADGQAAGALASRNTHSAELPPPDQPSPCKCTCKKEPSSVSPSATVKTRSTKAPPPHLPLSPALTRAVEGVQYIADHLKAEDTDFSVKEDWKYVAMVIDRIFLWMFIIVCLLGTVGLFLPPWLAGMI
Chain of Neuronal acetylcholine receptor; alpha3/alpha6/beta2/beta3 (P17787 whole entry): as the sequence (P17787 whole entry) above
Chain of Neuronal acetylcholine receptor; alpha3/alpha6/beta2/beta3 (P32297 whole entry): as the sequence (P32297 whole entry) above
Chain of Neuronal acetylcholine receptor; alpha3/alpha6/beta2/beta3 (Q15825 whole entry): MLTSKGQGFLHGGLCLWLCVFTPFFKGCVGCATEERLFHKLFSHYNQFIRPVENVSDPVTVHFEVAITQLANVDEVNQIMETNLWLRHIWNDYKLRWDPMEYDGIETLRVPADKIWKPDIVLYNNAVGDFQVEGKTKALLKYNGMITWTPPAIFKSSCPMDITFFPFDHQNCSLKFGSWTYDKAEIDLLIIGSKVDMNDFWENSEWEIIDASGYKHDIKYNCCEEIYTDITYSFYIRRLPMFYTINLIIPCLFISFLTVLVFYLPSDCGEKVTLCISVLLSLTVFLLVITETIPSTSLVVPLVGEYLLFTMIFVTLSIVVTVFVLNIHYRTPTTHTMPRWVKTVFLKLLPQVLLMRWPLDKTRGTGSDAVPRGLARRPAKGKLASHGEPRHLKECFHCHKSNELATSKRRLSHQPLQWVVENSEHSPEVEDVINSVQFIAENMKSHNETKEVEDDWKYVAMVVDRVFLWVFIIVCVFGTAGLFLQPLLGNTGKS
Chain of Neuronal acetylcholine receptor; alpha3/alpha6/beta2/beta3 (Q05901 whole entry): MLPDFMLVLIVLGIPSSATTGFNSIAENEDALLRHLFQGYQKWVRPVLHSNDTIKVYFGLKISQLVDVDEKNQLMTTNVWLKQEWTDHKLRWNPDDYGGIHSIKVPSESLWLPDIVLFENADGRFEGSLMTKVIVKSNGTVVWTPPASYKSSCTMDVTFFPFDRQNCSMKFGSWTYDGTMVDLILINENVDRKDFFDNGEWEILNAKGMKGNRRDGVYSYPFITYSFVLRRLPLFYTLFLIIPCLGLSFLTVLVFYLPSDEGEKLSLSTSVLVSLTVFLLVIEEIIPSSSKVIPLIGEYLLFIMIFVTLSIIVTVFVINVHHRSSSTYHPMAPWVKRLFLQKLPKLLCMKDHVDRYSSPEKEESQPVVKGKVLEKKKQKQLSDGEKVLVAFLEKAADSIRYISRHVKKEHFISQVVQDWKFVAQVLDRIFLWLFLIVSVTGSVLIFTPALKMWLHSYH
Chain of Neuronal acetylcholine receptor subunit alpha-7 (P36544 whole entry): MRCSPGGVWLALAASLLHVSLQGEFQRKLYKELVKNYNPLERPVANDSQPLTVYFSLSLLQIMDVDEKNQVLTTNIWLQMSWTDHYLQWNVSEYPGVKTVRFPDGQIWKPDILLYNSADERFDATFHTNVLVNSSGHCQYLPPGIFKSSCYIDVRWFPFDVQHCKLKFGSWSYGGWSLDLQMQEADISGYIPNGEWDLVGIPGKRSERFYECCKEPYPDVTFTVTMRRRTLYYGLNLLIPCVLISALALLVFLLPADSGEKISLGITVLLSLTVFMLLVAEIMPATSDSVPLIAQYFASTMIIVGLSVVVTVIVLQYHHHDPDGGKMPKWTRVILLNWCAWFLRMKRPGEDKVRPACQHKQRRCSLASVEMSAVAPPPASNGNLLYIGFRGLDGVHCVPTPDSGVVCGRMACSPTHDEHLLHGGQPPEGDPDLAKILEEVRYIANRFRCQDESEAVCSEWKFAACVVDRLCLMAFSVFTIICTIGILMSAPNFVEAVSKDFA

Broadly, the EC50 is the midpoint of the concentration-response curve. By Ki is commonly meant the dissociation constant of the complex between target and ligand, obtained from inhibition or displacement. On to `CN1C[C@@H]2C=C(c3cccnc3)C[C@@H](C2)C1`, for which the EC50 in assay [1] was greater than 10000 nM; in [2] it was 3100 nM; in [6], 855 nM; in [7] it was 6000 nM; in [10], greater than 10000 nM; in [12], 6660 nM. Also, the EC50 in assay [16] was greater than 10000 nM. The Ki in assay [3] amounted to 1800 nM; in assay [5] it was 70 nM; in [9] it was 9.4 nM; in assay [11], 320 nM. The %max was determined as 13% in [4]; 87% in assay [8]; 53% in assay [13]; 9% in assay [14]; 17% in assay [15]; 18% in [17]. Moreover, in assay [18], the %max worked out at 25%.

As for `C1=C(c2cccnc2)C[C@H]2CNC[C@@H]1C2`, the EC50 in assay [1] came out at 14 nM; in [2] it was 100 nM; in assay [6], 0.95 nM; in assay [7], 30 nM; in assay [10], 37 nM; in [12], 2.3 nM. The EC50 in assay [16] is 12 nM. The Ratio Ki in the assay filed under Homo sapiens [19] was determined as 20. Further, the Ki in assay [3] stood at 4 nM; in assay [5], 1.2 nM; in [9], 0.2 nM; in [11] it was 0.95 nM. Moreover, the %max in [4] came out at 73%; in [8], 20%; in assay [13], 114%; in assay [14] it was 110%; in assay [15] it was 129%; in assay [17] it was 40%. Also, in assay [18], the %max worked out at 142%. The Ratio in the assay listed under Homo sapiens [20] was determined as 15.

For `C1=C(c2cncc(Oc3ccccc3)c2)CC2CNCC1C2` (centres undefined), the EC50 was greater than 10000 nM in assay [1]; 590 nM in [2]; 718 nM in assay [6]; 350 nM in [7]; 23 nM in [10]; 62 nM in [12]. The EC50 in assay [16] amounted to 654 nM. In addition, the Ki was 1.9 nM in assay [3], 22 nM in assay [5], 0.7 nM in [9] and 4.8 nM in [11]. Also, the %max in assay [4] stood at 57%; in assay [8] it was 31%; in assay [13], 52%; in [14], 0%; in [15], 30%; in [17], 9%. Further, in [18], the %max came out at 101%.

On to `CC(C)Oc1cncc(C2=CC3CNCC(C2)C3)c1` (centres undefined), for which the concentration for a half-maximal effect (EC50) in assay [1] is greater than 10000 nM; in [2], 1400 nM; in assay [6], 1090 nM; in [7], 2800 nM; in assay [10], 69 nM; in [12] it was 164 nM. Further, the EC50 in assay [16] came to 562 nM. The Ki in [3] came out at 4.8 nM; in assay [5], 105 nM; in assay [9], 0.26 nM; in assay [11], 2.6 nM. Besides, the %max in assay [4] stood at 86%; in assay [8], 92%; in assay [13] it was 75%; in [14], 3%; in [15], 54%; in assay [17] it was 11%. For the same compound, the %max in [18] was 160%.

Regarding `CN1C[C@H]2C=C(c3cccnc3)C[C@H](C2)C1`, the EC50 in assay [1] is greater than 10000 nM; in [2] it was 3500 nM; in assay [6], greater than 10000 nM; in assay [7] it was 3800 nM; in [10], 7530 nM; in assay [12], greater than 10000 nM. Also, the EC50 in assay [16] was 7660 nM. Besides, the Ki stood at 534 nM in assay [3], 74 nM in [5], 2.1 nM in assay [9] and 300 nM in [11]. The %max in [4] came out at 27%; in assay [8], 100%; in [13] it was 19%; in assay [14] it was 7%; in [15], 11%; in assay [17] it was 19%. Besides, the %max in assay [18] stood at 31%.

`CC(C)Oc1cncc(C2=CC3CC(C2)CN(C)C3)c1` (centres undefined): the EC50 in [1] is greater than 10000 nM; in assay [2] it was 3500 nM; in assay [6] it was 879 nM; in assay [7], 21300 nM; in assay [10], greater than 10000 nM; in assay [12] it was greater than 10000 nM. In addition, the EC50 in [16] was greater than 10000 nM. Also, the Ki in assay [3] was 1730 nM; in [5], greater than 10000 nM; in assay [9] it was 2.2 nM; in assay [11], 690 nM. Moreover, the %max in [4] came to 63%; in [8], 60%; in assay [13], 1%; in assay [14], 0.2%; in assay [15] it was 3.3%; in [17], 10%. Moreover, the %max in [18] turned out to be 15%.

For the compound `COc1ccc(C2=CC3CC(C2)CN(C)C3)cn1` (centres undefined), the Ki in assay [3] was greater than 10000 nM; in assay [5], greater than 10000 nM; in [9] it was 797 nM. Besides, the EC50 is 1890 nM in assay [10], 3460 nM in [12] and greater than 10000 nM in assay [16]. Besides, the %max in assay [13] is 91%; in assay [15] it was 20%; in assay [18], 61%.

As for `COc1cncc(C2=CC3CC(C2)CN(C)C3)c1` (centres undefined), the Ki worked out at 596 nM in assay [3], 605 nM in assay [5] and 0.6 nM in assay [9]. In addition, the EC50 in [10] came out at 3640 nM; in assay [12], 2660 nM; in assay [16], 5130 nM. Further, the figures for the %max in assay [13], in assay [15] and in assay [18] were 19%, 15% and 27%, respectively.

As to `CN1CC2C=C(c3ccc(F)nc3)CC(C2)C1` (centres undefined), the results for the Ki in assay [3], in assay [5] and in assay [9] were 1300 nM, 1300 nM and 18 nM, respectively. Further, the EC50 in [10], in [12] and in assay [16] was greater than 10000 nM in each case. The results for the %max in assay [13], in assay [15] and in assay [18] were 22%, 9.4% and 25%, respectively.

On to `Clc1ccc(C2=CC3CNCC(C2)C3)cn1` (centres undefined), for which the values for the Ki in assay [3], in assay [5] and in assay [9] were 6.2 nM, 39 nM and 0.4 nM, respectively. For the same compound, the EC50 in assay [10] was 16 nM; in [12], 54 nM; in [16], 35 nM. The %max was determined as 98% in assay [13], 152% in [15] and 141% in assay [18].

For the compound `N#Cc1cncc(C2=C[C@H]3CNC[C@@H](C2)C3)c1`, the Ki is 15 nM in assay [3], 73 nM in assay [5] and 0.3 nM in assay [9]. Moreover, the EC50 in assay [10] is 355 nM; in assay [12], 256 nM; in assay [16], 4190 nM. Further, the %max in assay [13] stood at 95%; in [15] it was 88%; in assay [18], 136%.

Turning to `CN1CC2C=C(c3cncc(Oc4ccccc4)c3)CC(C2)C1` (centres undefined), the Ki in [3] was 8.2 nM; in assay [5], 17 nM; in assay [9] it was 1.3 nM. Besides, the figures for the EC50 in assay [10], in [12] and in assay [16] were 100 nM, 183 nM and greater than 10000 nM, respectively. Also, the %max in [13] came out at 42%; in assay [15], 9.5%; in assay [18] it was 103%.
